The source of these data is ChEMBL document CHEMBL1134783, “N-Arylsulfonylindole derivatives as serotonin 5-HT(6) receptor ligands” (J Med Chem, 2001).

The target of experiment [1] is T1, 5-hydroxytryptamine receptor 6 (Homo sapiens, UniProt P50406). The experiment can be described thus: Binding affinity as displacement of [3H]5-HT binding to 5-hydroxytryptamine 6 receptor in HeLa cells. It counts as cell-based. A digest of the protocol: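 Human 5-HT6 stably expressed in HeLa cells; washed membranes in 50 mM Tris, 0.03% ascorbic acid, pH 7.6. Nonspecific binding defined with 10 µM 5-HT. Filtration and scintillation counting; one-site fit gave IC50, converted to Ki by Cheng-Prusoff. Geometric mean of ≥3 experiments, each in duplicate.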
A general note: Displacement assays read how much labelled ligand stays bound in the presence of the test substance.

Experiment [2] has as its target 5-hydroxytryptamine receptor 1B (Homo sapiens, UniProt P28222). The experiment can be described thus: Binding affinity against 5-hydroxytryptamine 1B receptor in CHO cells using [3H]5-HT as radioligand. The class given is cell-based.
In the next experiment the target is T2, D(4) dopamine receptor (Homo sapiens, UniProt P21917).
T2 sequence (P21917 whole entry): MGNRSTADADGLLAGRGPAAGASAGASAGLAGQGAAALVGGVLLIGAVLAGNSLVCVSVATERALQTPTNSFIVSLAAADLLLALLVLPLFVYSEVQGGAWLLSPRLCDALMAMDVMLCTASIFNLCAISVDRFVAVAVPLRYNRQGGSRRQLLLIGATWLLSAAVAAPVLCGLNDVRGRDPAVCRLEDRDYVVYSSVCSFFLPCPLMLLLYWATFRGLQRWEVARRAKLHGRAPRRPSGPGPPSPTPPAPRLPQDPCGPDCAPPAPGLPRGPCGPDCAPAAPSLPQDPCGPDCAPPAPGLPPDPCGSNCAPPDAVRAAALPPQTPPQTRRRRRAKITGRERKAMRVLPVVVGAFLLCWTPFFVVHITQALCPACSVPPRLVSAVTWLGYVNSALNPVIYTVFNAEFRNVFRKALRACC
The experiment can be described thus: Binding affinity against dopamine receptor D4 cloned in HEK 293 cells using [3H]spiperone radioligand. It counts as cell-based, HEK293.

For experiment [3], the target named is 5-hydroxytryptamine receptor 1D (Homo sapiens, UniProt P28221). The experiment can be described thus: Binding affinity against 5-hydroxytryptamine 1D receptor in CHO cells using [3H]5-HT as radioligand. It counts as cell-based.
Experiment [4] addresses 5-hydroxytryptamine receptor 7 (Homo sapiens, UniProt P34969). The experiment can be described thus: Binding affinity for 5-hydroxytryptamine 7 receptor human cloned receptors in CHO cells using [3H]5-HT. It counts as cell-based.
The target in experiment [5] is T3, 5-hydroxytryptamine receptor 1F (Homo sapiens, UniProt P30939).
T3 sequence (P30939 whole entry): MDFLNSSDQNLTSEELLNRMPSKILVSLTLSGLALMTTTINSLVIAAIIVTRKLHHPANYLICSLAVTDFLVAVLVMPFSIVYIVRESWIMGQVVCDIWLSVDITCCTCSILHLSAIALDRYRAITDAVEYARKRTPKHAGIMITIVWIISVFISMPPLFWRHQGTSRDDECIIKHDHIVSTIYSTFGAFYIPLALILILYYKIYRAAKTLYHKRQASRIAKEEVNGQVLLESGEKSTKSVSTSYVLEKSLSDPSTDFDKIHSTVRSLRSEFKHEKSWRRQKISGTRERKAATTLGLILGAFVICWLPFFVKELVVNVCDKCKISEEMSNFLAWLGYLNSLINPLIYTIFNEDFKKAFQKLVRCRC
The experiment can be described thus: Binding affinity against 5-hydroxytryptamine 1F receptor in CHO cells using [3H]5-HT radioligand. It counts as cell-based.

In experiment [6] the target is 5-hydroxytryptamine receptor 2A (Rattus norvegicus, UniProt P14842). The experiment can be described thus: Binding affinity for 5-hydroxytryptamine 2 receptor of rat cortical membrane using [3H]DOB radioligand.
A further experiment has as its target D(2) dopamine receptor (Homo sapiens, UniProt P14416). The experiment can be described thus: Binding affinity against dopamine receptor D2 using [3H]spiperone radioligand in CHO cells. The class given is cell-based.
The target in a further experiment is D(3) dopamine receptor (Homo sapiens, UniProt P35462). The experiment can be described thus: Binding affinity against dopamine receptor D3 in HEK 293 cells using [3H]spiperone radioligand. It counts as cell-based, HEK293.
For experiment [7], the target named is T4, 5-hydroxytryptamine receptor 1A (Homo sapiens, UniProt P08908).
T4 sequence (P08908 whole entry): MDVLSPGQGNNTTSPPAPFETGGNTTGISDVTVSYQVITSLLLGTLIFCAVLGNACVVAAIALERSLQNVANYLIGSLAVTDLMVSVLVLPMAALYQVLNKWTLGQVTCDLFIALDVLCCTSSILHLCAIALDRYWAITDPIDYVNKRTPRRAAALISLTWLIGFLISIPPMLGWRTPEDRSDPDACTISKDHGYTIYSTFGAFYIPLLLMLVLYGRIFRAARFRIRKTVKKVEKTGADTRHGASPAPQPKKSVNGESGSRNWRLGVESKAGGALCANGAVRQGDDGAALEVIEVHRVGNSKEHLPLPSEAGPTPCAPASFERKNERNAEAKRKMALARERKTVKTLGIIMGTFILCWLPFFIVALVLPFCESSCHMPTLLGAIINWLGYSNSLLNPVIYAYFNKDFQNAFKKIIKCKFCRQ
The experiment can be described thus: Binding affinity against 5-hydroxytryptamine 1A receptor in HeLa cells was determined using [3H]5-HT. The class given is cell-based.

The target in experiment [8] is 5-hydroxytryptamine receptor 5A (Rattus norvegicus, UniProt P35364). The experiment can be described thus: Binding affinity against 5-hydroxytryptamine 5A receptor in HEK 293 cells was determined using [3H]LSD as radioligand. It counts as cell-based, HEK293.
For experiment [9], the target named is T1, 5-hydroxytryptamine receptor 6. The experiment can be described thus: Binding affinity as displacement of [3H]5-HT binding to 5-hydroxytryptamine 6 receptor in HeLa cells. The class given is cell-based. The essentials: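 Membranes from HeLa cells stably expressing cloned human 5-HT6 receptor, in 50 mM Tris with 0.03% ascorbic acid, pH 7.6. […] Nonspecific binding defined by 10 µM 5-HT. Filtration, then scintillation counting. One-site fit gave IC50, converted to Ki by Cheng-Prusoff. Geometric mean of ≥3 independent duplicate runs.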

Experiment [10] concerns the target T3, 5-hydroxytryptamine receptor 1F. The experiment can be described thus: Binding affinity against 5-hydroxytryptamine 1F receptor in CHO using [3H]5-HT radioligand.

D(3) dopamine receptor, sequence (P35462 whole entry): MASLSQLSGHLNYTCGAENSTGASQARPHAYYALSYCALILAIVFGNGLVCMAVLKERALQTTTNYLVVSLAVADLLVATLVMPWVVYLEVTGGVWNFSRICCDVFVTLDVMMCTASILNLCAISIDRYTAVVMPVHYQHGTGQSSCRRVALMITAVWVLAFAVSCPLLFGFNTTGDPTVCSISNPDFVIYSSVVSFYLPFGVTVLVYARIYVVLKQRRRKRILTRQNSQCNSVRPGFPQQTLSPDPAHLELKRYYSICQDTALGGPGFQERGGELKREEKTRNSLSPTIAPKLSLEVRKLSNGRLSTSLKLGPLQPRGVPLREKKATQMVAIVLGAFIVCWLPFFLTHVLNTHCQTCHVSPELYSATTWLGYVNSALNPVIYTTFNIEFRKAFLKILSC
5-hydroxytryptamine receptor 2A, sequence (P14842 whole entry): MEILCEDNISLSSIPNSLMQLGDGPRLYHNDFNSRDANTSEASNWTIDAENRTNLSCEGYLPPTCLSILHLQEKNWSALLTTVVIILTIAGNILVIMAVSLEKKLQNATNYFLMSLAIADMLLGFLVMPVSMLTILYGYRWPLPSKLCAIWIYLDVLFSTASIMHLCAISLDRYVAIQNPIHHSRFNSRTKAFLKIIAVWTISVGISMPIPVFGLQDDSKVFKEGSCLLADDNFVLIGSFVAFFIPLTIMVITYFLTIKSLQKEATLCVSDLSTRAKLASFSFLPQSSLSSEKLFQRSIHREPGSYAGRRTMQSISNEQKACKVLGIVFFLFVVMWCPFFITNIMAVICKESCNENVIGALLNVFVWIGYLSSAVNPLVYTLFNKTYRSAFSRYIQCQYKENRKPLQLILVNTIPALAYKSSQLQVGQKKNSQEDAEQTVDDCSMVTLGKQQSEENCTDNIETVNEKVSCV
T1 sequence (P50406 whole entry): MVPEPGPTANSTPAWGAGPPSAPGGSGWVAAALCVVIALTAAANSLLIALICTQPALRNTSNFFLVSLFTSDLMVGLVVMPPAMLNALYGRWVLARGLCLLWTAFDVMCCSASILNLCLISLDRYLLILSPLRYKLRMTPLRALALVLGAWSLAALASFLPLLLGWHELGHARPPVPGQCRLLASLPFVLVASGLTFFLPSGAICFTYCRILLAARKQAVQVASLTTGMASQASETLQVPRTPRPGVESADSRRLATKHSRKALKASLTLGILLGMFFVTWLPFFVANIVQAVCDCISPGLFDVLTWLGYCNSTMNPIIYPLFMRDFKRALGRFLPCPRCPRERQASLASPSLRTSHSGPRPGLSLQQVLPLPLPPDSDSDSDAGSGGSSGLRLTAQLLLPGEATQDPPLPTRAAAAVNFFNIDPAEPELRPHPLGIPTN
5-hydroxytryptamine receptor 1D, sequence (P28221 whole entry): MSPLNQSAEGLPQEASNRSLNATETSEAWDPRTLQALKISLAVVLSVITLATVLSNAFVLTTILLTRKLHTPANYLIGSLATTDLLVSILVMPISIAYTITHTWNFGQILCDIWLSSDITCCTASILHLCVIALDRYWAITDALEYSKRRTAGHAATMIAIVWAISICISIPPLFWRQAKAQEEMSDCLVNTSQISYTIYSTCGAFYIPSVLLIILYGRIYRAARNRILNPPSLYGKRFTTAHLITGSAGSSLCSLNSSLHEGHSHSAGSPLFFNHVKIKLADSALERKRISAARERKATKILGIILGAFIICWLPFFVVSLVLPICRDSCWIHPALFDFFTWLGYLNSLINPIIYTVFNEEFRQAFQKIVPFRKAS
5-hydroxytryptamine receptor 1B, sequence (P28222 whole entry): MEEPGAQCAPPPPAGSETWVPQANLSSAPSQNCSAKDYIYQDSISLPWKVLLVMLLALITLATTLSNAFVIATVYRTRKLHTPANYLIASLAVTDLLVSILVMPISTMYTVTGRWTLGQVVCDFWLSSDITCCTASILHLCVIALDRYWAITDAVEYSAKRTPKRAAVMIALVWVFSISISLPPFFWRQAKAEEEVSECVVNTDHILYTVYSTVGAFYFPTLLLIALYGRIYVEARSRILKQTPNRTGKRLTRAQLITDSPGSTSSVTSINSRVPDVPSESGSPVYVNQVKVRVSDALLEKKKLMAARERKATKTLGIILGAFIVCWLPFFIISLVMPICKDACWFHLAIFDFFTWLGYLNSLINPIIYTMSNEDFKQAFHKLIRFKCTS
5-hydroxytryptamine receptor 7, sequence (P34969 whole entry): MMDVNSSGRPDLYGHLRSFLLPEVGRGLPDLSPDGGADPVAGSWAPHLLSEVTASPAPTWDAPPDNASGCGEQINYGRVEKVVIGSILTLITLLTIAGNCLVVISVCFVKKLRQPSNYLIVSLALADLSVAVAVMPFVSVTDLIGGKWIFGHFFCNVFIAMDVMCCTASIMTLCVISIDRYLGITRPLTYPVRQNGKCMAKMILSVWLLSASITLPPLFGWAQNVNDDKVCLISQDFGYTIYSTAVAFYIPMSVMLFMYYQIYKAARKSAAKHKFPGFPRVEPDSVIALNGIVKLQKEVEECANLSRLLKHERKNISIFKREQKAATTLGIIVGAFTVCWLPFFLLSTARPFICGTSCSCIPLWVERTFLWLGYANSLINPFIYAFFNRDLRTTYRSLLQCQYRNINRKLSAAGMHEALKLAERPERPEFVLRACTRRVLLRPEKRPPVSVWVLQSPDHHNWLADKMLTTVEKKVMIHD
5-hydroxytryptamine receptor 5A, sequence (P35364 whole entry): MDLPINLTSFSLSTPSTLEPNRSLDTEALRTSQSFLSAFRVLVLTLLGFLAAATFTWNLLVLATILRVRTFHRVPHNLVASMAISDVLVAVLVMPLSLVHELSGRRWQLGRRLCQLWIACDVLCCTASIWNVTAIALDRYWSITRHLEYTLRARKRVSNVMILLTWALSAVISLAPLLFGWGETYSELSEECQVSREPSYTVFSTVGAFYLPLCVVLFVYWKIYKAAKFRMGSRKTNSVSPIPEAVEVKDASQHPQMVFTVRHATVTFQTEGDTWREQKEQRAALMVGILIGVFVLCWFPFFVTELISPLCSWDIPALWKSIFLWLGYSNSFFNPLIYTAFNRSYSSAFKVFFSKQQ
D(2) dopamine receptor, sequence (P14416 whole entry): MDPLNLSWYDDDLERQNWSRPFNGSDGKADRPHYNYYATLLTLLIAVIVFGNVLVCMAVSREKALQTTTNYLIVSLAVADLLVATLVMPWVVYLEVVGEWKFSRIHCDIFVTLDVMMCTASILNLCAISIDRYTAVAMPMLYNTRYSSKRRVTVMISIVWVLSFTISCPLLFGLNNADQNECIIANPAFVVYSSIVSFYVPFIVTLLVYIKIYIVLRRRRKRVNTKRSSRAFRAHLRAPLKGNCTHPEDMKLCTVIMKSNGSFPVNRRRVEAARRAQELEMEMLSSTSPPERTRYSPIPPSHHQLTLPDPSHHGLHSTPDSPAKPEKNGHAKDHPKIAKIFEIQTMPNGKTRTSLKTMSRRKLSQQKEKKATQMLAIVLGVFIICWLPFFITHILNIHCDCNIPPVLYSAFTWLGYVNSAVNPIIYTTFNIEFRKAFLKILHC

By Ki is commonly meant a measure of affinity in units of concentration, obtained from inhibition or displacement. A higher Ki goes with a looser hold on the target. In experiment [1], `COc1ccc2c(c1)C(CCN(C)C)CN2S(=O)(=O)c1ccccc1` (stereo not given) showed a Ki of 63 nM.
As for `CN(C)CCc1cn(S(=O)(=O)c2ccccc2)c2ccc(O)cc12`, in experiment [1], the Ki amounted to 19 nM.
`CN(C)CCc1cccc2c1cc(C(=O)c1ccccc1)n2S(=O)(=O)c1ccccc1`: the Ki is 190 nM in [2]; over 3200 nM at D(4) dopamine receptor; 98 nM in [3]; 1300 nM in [4]; 3 nM in [1]; 570 nM in experiment [5]. In addition, the inhibitory constant (Ki) was found to be 6.6 nM in [6]; 750 nM on D(2) dopamine receptor; 66 nM on D(3) dopamine receptor; 480 nM in experiment [7]; 1600 nM in experiment [8].
For the compound `Cc1ccc(S(=O)(=O)n2cc3c4c(cccc42)[C@H](O)[C@@H](N(C)C)C3)cc1`, the Ki in experiment [2] was 3100 nM; on D(4) dopamine receptor it was over 3200 nM; in [3], 3900 nM; in [4] it was over 5800 nM; in experiment [1], 7.2 nM; in [6], 320 nM. Besides, the Ki on D(2) dopamine receptor is over 1700 nM; at D(3) dopamine receptor it was 3700 nM; in experiment [7], over 5600 nM; in experiment [8] it was over 6400 nM.
Turning to `COc1ccc2c(c1)c(CCN(C)C)c(C)n2S(=O)(=O)c1ccccc1`, the inhibition constant (Ki) in experiment [1] came to 12 nM.
For the compound `CCOC(=O)c1[nH]c2ccccc2c1CCN(C)C`, the Ki in experiment [2] turned out to be 910 nM; on D(4) dopamine receptor, 1600 nM; in experiment [3], 330 nM; in experiment [4], 510 nM; in [1], 20 nM; in [5], 2000 nM. For the same compound, the inhibition constant Ki is 130 nM in experiment [6], 59 nM at D(2) dopamine receptor, 110 nM on D(3) dopamine receptor and 1800 nM in [7].
For the compound `COc1ccc(S(=O)(=O)n2cc(CCN(C)C)c3cc(OC)ccc32)cc1`, the inhibition constant Ki in [1] came to 26 nM.
On to `COc1ccc2c(c1)c(CCN(C)C)cn2S(=O)(=O)c1ccccc1Cl`, for which, in [1], the affinity, expressed as Ki, was 11 nM. Against the preceding compound, the Ki is about 2.4-fold lower.
In [9], `CN(C)CCCc1cccc2c1ccn2S(=O)(=O)c1ccccc1` returned a Ki of 7.9 nM.
As for `CN(C)CCc1cn(S(C)(=O)=O)c2ccccc12`, the Ki in [1] is 620 nM.
The same measure, in the same setting: the result for `COc1ccc2c(c1)c(CCN(C)C)cn2S(=O)(=O)c1cccs1` reads 8.3 nM.
As to `CN(C)CCc1cccc2c1ccn2S(=O)(=O)c1ccccc1`, the inhibitory constant (Ki) was 11 nM in experiment [2]; over 3200 nM on D(4) dopamine receptor; 9.3 nM in experiment [3]; 460 nM in experiment [4]; 1.5 nM in experiment [1]; 3.9 nM in experiment [5]. In addition, the Ki in experiment [6] is 18 nM; at D(2) dopamine receptor it was 1600 nM; on D(3) dopamine receptor it was 300 nM; in experiment [7], 170 nM; in [8], 3400 nM.
With `CN(C)CCc1cn(C(=O)c2ccccc2)c2ccc(O)cc12`, the Ki in [2] is 420 nM; in experiment [10], 29 nM; on D(4) dopamine receptor it was over 3900 nM; in experiment [3] it was 180 nM; in [4], 1600 nM; in experiment [1], 54 nM. Also, the Ki was 200 nM in experiment [6]; over 2200 nM on D(2) dopamine receptor; over 3500 nM at D(3) dopamine receptor; 620 nM in experiment [7]; 4500 nM in experiment [8].
As for `COc1ccc2c(c1)c(CCN(C)C)cn2S(=O)(=O)c1ccc(Cl)cc1`, the affinity in experiment [1] corresponds to a Ki of 17 nM.
Consider `COc1ccc2c(c1)c(CCN(C)C)cn2S(=O)(=O)c1ccc(C)cc1`, for which, in experiment [1], the affinity corresponds to a Ki of 45 nM.
`COc1ccc2[nH]c(C)c(CCN(C)C)c2c1` came in with a Ki in experiment [1] of 89 nM.
For the compound `NCCc1cccc2c1ccn2S(=O)(=O)c1ccccc1`, the Ki in experiment [2] is 6.5 nM; at D(4) dopamine receptor, over 3200 nM; in experiment [3] it was 4.5 nM; in [4] it was 29 nM; in experiment [1], 2.4 nM; in experiment [5] it was 47 nM. Moreover, the inhibition constant (Ki) was 4.8 nM in experiment [6]; over 1700 nM at D(2) dopamine receptor; 940 nM at D(3) dopamine receptor; 140 nM in experiment [7]; 1200 nM in [8].
`CN(C)CCc1cn(S(=O)(=O)c2ccccc2)c2ccc(OCc3ccccc3)cc12`: the Ki in experiment [1] came to 320 nM. This lies in the sub-micromolar range.
On to `CN(C)CCc1cccc2[nH]c(C(=O)c3ccccc3)cc12`, for which, in [1], the inhibition constant Ki was found to be 260 nM. This Ki and that of the compound before are within 1.5-fold of each other.
Consider `COc1ccc2c(c1)c(CCN(C)C)cn2S(=O)(=O)c1ccc2ccccc2c1`, for which affinity in [1] was put at a Ki of 9.8 nM. This Ki lies about 27-fold lower than the previous one.
Turning to `CO[C@H]1c2cccc3c2c(cn3S(=O)(=O)c2ccc(C)cc2)C[C@@H]1N(C)C`, the Ki in experiment [1] was found to be 130 nM.
Consider `CN(C)CCc1cn(S(=O)(=O)c2ccccc2)c2ccccc12`, for which the inhibitory constant (Ki) in experiment [2] is 2300 nM; on D(4) dopamine receptor it was over 3200 nM; in experiment [3], 510 nM; in [4], 3700 nM; in [1], 2.9 nM; in [5], 770 nM. Moreover, the Ki in experiment [6] was 84 nM; at D(2) dopamine receptor it was 62 nM; at D(3) dopamine receptor, 23 nM; in [7], 520 nM; in experiment [8], 4000 nM.
In the case of `CN(C)CCc1cn(S(=O)(=O)c2ccccc2)c2ccc(C#N)cc12`, the affinity in experiment [1], expressed as Ki, was 33 nM. This counts as double-digit nanomolar.
Turning to `COc1cccc(Cc2noc(-c3[nH]c4ccccc4c3CCN(C)C)n2)c1`, the Ki in experiment [1] was 1.3 nM. Compared with the last compound, the Ki is about 25-fold lower.
Same read-out and setting: with `COc1ccc2c(c1)c(CCN1CCOCC1)cn2S(=O)(=O)c1ccccc1` the figure was 1700 nM; with `COc1ccc2c(c1)c(CCN)cn2S(=O)(=O)c1ccccc1`, 40 nM; with `COc1ccc2c(c1)c(CCN(C)C)cn2S(=O)(=O)c1cccc(Cl)c1`, 7.9 nM.
Take `COc1ccc2c(c1)c(CCN(C)C)cn2S(=O)(=O)c1ccccc1`: the inhibition constant Ki in experiment [2] is 2200 nM; on D(4) dopamine receptor, over 3200 nM; in experiment [3], 720 nM; in experiment [4] it was 1900 nM; in experiment [5], 2500 nM; in [6], 65 nM. In addition, the Ki is 210 nM at D(2) dopamine receptor, 80 nM on D(3) dopamine receptor and over 5000 nM in experiment [8].
In the case of `CN(C)CCc1cn(C(=O)OC(C)(C)C)c2ccc(O)cc12`, in experiment [1], affinity was put at a Ki of 370 nM.
